HIV Env fusion = inhibitors of HIV-1 Env-driven cell-cell fusion, primary screen, HeLa-JRFL effector, CEM21 target cells, luciferase | inhibition, % at 12.3 µM | 1.1% of 360,000 active | AID 651610, 2012;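 active = mean replicate inhibition score of at least 50 and every replicate individually at or above 50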;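 note: 0% = plate neutral controls and 100% = maraviroc near 300 nM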
PDI turbidity = inhibitors of human PDI, primary screen, biochemical, turbidity, single point, plate reader | Protein disulfide-isomerase (Homo sapiens), P07237 | PDI insulin aggregation turbidity, A650, 90 min | inhibition, % at 10 µM | 0.052% of 350,000 active;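 active = mean inhibition across replicates of 30% or more, whatever share of single replicates reach that level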
FN deposit inh = inhibitors of fibronectin matrix deposition, primary screen, AH1F cells, Alexa488-fibronectin fluorescence, plate reader; inhibition, % at 12.6 µM; 0.086% of 350,000 active; AH1F fibroblasts, overnight;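 active = mean inhibition across replicates of 30% or more, regardless of how many single replicates reach that level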;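 note: positive control wells lacked labelled fibronectin entirely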
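Material: AH1F fibroblasts assembling fluorescent fibronectin matrix; amount: 10000 AH1F cells/well; medium: DMEM, 2% serum; reagent: Alexa488-fibronectin, 24 nM final in well; dosing: single compound dose, delivered by pin transfer; incubation: 1 h adhesion, overnight exposure; detection: fluorescence after three HBSS washes, excitation 485 nm, emission 525 nm; measure: fibronectin deposition inhibition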
ERp5 inh = inhibitors of ERp5-driven insulin aggregation, primary screen, biochemical, turbidity, absorbance 650 nm, single point | Protein disulfide-isomerase A6 (Homo sapiens), Q15084 | 90 min | inhibition, % at 9.99 µM | 0.05% of 350,000 active;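 active = mean replicate inhibition above about 25%, with every replicate also reaching it, limit read from the data, passing the limit was not always enough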
Target sequence (Q15084 whole entry, looked up): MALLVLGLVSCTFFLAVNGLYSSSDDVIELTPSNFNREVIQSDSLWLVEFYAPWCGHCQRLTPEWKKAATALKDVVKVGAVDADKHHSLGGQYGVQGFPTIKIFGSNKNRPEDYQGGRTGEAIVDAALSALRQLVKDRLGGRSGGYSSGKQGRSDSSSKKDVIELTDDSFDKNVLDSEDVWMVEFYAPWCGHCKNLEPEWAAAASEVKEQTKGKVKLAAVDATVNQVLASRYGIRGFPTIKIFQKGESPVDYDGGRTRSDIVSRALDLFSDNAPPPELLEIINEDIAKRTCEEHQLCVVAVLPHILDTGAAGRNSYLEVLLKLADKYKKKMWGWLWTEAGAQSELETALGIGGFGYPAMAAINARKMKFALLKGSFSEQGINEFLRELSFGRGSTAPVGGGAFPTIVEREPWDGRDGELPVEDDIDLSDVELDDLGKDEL
GSIS activator = GLuc luminescence reporter in INS-1E cells, primary screen for activators of glucose-dependent secretion of insulin. activation, % at 16.6 µM. AID 743287, 2014. INS-1E GLuc reporter insulin secretion, 2-3 h. 0.61% of 370,000 active;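 active = lowest replicate activation of at least 40%, so every replicate reaches that level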;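 note: 0% = median of neutral control wells and 100% = median of IBMX positive control wells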
* hit, by the source's call; ! = a repeat was not active; [ ] = another dose, or the depositor's remark. Hits are enriched below; roughly 1.4% of the tested compounds scored in any of these assays.

Screening CNC(=O)C[C@H]1CC[C@@H]2[C@H](COc3ccc(NS(=O)(=O)c4ccccc4C)cc3C(=O)N2C)O1 returned HIV Env fusion 7.7[16.7 µM], FN deposit inh -5.8, ERp5 inh -4.2 and GSIS activator 1.3.
For C[C@H]1CN([C@@H](C)CO)C(=O)c2cc(NC(=O)NC3CCCCC3)ccc2O[C@H]1CN(C)Cc1ccc(C(=O)O)cc1 the results were ERp5 inh -0.9 and GSIS activator 4.8.
`Cc1nc2c(c(N3CCOCC3)n1)OCC(=O)N2` gave PDI turbidity -0.6, ERp5 inh -2.4 and GSIS activator 72.9*.
For CN1c2ccc(C3=CCCCC3)cc2[C@H]2[C@H](CCN2C(=O)NC2CCCCC2)[C@@H]1CO the results were FN deposit inh -0.5 and GSIS activator -21.5.
Screening C[C@H]1CCCCO[C@H](CN(C)C(=O)Nc2cccc3ccccc23)[C@@H](C)CN([C@@H](C)CO)C(=O)c2cc(NC(=O)NC3CCCCC3)ccc2O1 returned HIV Env fusion 61.4*[16.7 µM], FN deposit inh 10.9, ERp5 inh 1.8 and GSIS activator 20.3.
Screening O=C(C[C@@H]1C[C@H]2c3cc(NS(=O)(=O)c4ccc(F)cc4)ccc3O[C@H]2[C@@H](CO)O1)N1CCOCC1 returned HIV Env fusion -51.8[16.7 µM], FN deposit inh 2.9, ERp5 inh 0.6 and GSIS activator 2.0.
O=C(C[C@H]1C[C@@H]2c3cc(NC(=O)CC4CC4)ccc3O[C@@H]2[C@H](CO)O1)NCc1ccc(-c2ccccc2)cc1 was read as HIV Env fusion 8.6[16.7 µM], FN deposit inh -6.3, ERp5 inh -5.9 and GSIS activator 4.4.
`O=C(C[C@H]1C[C@@H]2c3cc(NS(=O)(=O)c4ccc(F)cc4)ccc3O[C@@H]2[C@H](CO)O1)NCCc1ccccc1` gave HIV Env fusion 75.1*[16.7 µM], ERp5 inh 0.9 and GSIS activator -25.1.
`C[C@@H]1CN([C@@H](C)CO)C(=O)Cc2cc(NC(=O)NC3CCCCC3)ccc2O[C@@H]1CN(C)S(=O)(=O)c1ccc(Cl)cc1` gave HIV Env fusion 59.5*[16.7 µM] and ERp5 inh -13.5.
Screening COc1ccc2[nH]c(=O)c(CN(CCO)C(=O)c3ccccc3F)cc2c1 returned PDI turbidity 0.3, ERp5 inh -2.2 and GSIS activator 66.5*.
`CC1(C(=O)N/N=C/c2ccc3c(c2)OCO3)CC1(Br)Br` (stereo not given) gave HIV Env fusion 103.5*, PDI turbidity -3.6, FN deposit inh 3.0, ERp5 inh -4.4 and GSIS activator -6.2.
`O=C(COc1nncc2ccccc12)Nc1c(F)c(F)c(F)c(F)c1F` gave HIV Env fusion -15.5, PDI turbidity 2.4, FN deposit inh -13.3, ERp5 inh -0.2 and GSIS activator -2.5.
For Cc1ccc(S(=O)(=O)N(C)C[C@@H]2Oc3ccc(NC(=O)Nc4ccccc4)cc3C(=O)N([C@@H](C)CO)C[C@H]2C)cc1 the results were ERp5 inh -0.3 and GSIS activator -2.2.
For COc1ccc(NC(=O)c2sc3nc(N4CCOCC4)c4c(c3c2N)CC(C)(C)OC4)c(OC)c1 the results were HIV Env fusion -11.1, PDI turbidity -4.2, FN deposit inh 13.3, ERp5 inh -0.3 and GSIS activator 127.2*.
`C[C@H]1CN([C@@H](C)CO)S(=O)(=O)c2ccc(Br)cc2O[C@H]1CN(C)Cc1ccccc1` gave HIV Env fusion 60.6*![16.7 µM], PDI turbidity -4.4, FN deposit inh -5.7, ERp5 inh 6.6 and GSIS activator -7.2.
COc1ccccc1NC(=O)N[C@@H]1C=C[C@H](CC(=O)N[C@@H](C)c2ccccc2)O[C@H]1CO was read as HIV Env fusion 4.3[16.7 µM], FN deposit inh -9.0, ERp5 inh -3.7 and GSIS activator -2.8.
Screening O=c1c(C=Nc2ccc(Oc3ccccc3)cc2)c[nH]n1-c1cccc(Cl)n1 returned HIV Env fusion -56.6, PDI turbidity -5.2, FN deposit inh 0.6 and GSIS activator 106.6*.
Screening COc1ccc(CN(C)C[C@H]2OCCCC[C@@H](C)Oc3ccc(NS(=O)(=O)c4ccc(Cl)cc4)cc3C(=O)N([C@@H](C)CO)C[C@H]2C)cc1 returned HIV Env fusion 12.8[16.7 µM], FN deposit inh 0.0, ERp5 inh -7.0 and GSIS activator -11.4.
O=C(C[C@H]1CC[C@H]2[C@@H](COC[C@H](O)CN2C(=O)c2ccccc2F)O1)N1CCOCC1 was read as FN deposit inh -3.4, ERp5 inh 3.4 and GSIS activator 0.0.
CCCCN(C)c1c(C)nc2ccc(C(=O)N(CC)CCN(C)C)cn12 was read as HIV Env fusion 62.6*, PDI turbidity -0.8, FN deposit inh 15.4, ERp5 inh 8.4 and GSIS activator 10.1.
For Cn1c(=O)c(C(=O)NNC(=O)c2cccc(Cl)c2)c(O)c2ccccc21 the results were HIV Env fusion 2.8, PDI turbidity 17.2, FN deposit inh 3.9, ERp5 inh 10.0 and GSIS activator 544.6*.
`CCOc1ccc(C(=O)NCc2ccccn2)cc1` gave PDI turbidity -6.0, ERp5 inh 2.4 and GSIS activator 11.8.
`O=C(NCc1ccccc1)C1=C[C@@H](c2csc3ccccc23)C[C@@H](OCCCCO)O1` gave HIV Env fusion 81.3*, FN deposit inh -15.7, ERp5 inh 3.4 and GSIS activator -0.4.
For COc1cc2c(cc1OC)C(=O)N1[C@H]3c4cc(Cl)ccc4OC[C@@H]3[C@H](c3ccccc3)[C@]1(C)C(=O)N2 the results were HIV Env fusion 99.1*, PDI turbidity -0.8, FN deposit inh -0.7, ERp5 inh 10.5 and GSIS activator 8.2.
For COCC(=O)Nc1ccc2c(c1)C(=O)N(C)[C@H]1CC[C@@H](CC(=O)OC)O[C@H]1CO2 the results were HIV Env fusion 2.7[16.7 µM], FN deposit inh -0.3 and GSIS activator 2.3.
`O=C(C[C@@H]1C=C[C@H](NS(=O)(=O)c2ccc(F)cc2)[C@H](CO)O1)NCCN1CCCCC1` gave HIV Env fusion -17.6[16.7 µM], ERp5 inh -4.1 and GSIS activator -0.3.
`CC(C)c1ccc(/C=C(\c2nc3ccccc3[nH]2)S(=O)(=O)c2ccccc2)cc1` gave HIV Env fusion -447.1, PDI turbidity 11.7, FN deposit inh 12.4 and GSIS activator -19.1.

Screens deposited in PubChem by Broad Institute.
